Assay results reported in paper PMC11626171 (Proceedings of the National Academy of Sciences of the …, 2024).

Tests used:
[1] = tested on: people with ASD; details: multisite clinical trial; cited from earlier work
[2] = Pharmacokinetics of nebulized AVP: cisternal CSF AVP levels; format: in vivo, rhesus macaques (Macaca mulatta); details: N = 4, ELISA
Summary of the method: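 Same blinded nebulization at 0900. Sedation with dexmedetomidine (0.015 to 0.075 mg/kg) plus ketamine (5 to 30 mg/kg) at 20 min. Paired cisternal CSF and femoral venous blood sampled at two timepoints per session (30/90 or 60/120 min). Blood-contaminated CSF excluded. Unextracted CSF run by enzyme immunoassay in duplicate. Values given as ratio to matched placebo timepoint, log-transformed, REML mixed model.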

[3] = tested on: low-social male rhesus monkeys; assay: Face recognition memory, visual paired comparison task; format: in vivo, rhesus macaques (Macaca mulatta)
Summary of the method: (§1)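 Young adult males trained to breathe via mask-attached nebulizer until 2 min 40 s cumulative breathing. Dosed 0, 25 or 50 IU AVP per 1 mL in 0.4% 4-chlorobutanol/0.9% NaCl vehicle (vehicle as placebo), modified Latin square order, blinded, ≥1-week washout, 0900 dosing. Unique stimulus sets per dose on monitor. Looks +1 each; ln(novel/familiar) analysed by repeated-measures REML mixed model.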

[4] = tested on: low-social male rhesus monkeys; format: in vivo, rhesus macaques (Macaca mulatta); details: N = 8
Summary of the method: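 Low-social males habituated and given refresher mask training; next day nebulized at 0900 with 0, 25 or 50 IU per 1 mL (diluent placebo), order by modified Latin square, one-week washout. From 30 min post-dose, viewed on a monitor 61 cm from the cage videos of an unfamiliar adult male showing affiliative or aggressive behavior, interspersed with neutral nonsocial bouts, with a unique stimulus set per dose.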

[5] = tested on: children with ASD; details: 4-wk intranasal AVP treatment, pilot clinical trial; cited from earlier work
[6] = Pharmacokinetics of nebulized AVP: plasma AVP levels; format: in vivo, rhesus macaques (Macaca mulatta); details: N = 4, ELISA
Summary of the method: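 Nebulized through a face mask for 2 min 40 s of cumulative breathing at 0900 (0, 25 or 50 IU per 1 mL; diluent vehicle as placebo). Sedated with dexmedetomidine/ketamine 20 min later. Femoral blood sampled at two of 30/60/90/120 min, on EDTA, spun 1600×g 4 °C 15 min. Plasma extracted, nitrogen-dried, reconstituted, enzyme immunoassay in duplicate, expressed as ratio to the matched placebo timepoint. Washout ≥1 week.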

[7] = tested on: low-social male rhesus monkeys; assay: Object recognition memory, visual paired comparison task; format: in vivo, rhesus macaques (Macaca mulatta); details: nebulized AVP (25 and 50 IU pooled) vs placebo, within-subjects, N = 8, testing began 30 min after nebulization
Summary of the method: as §1

[8] = nebulized 25 or 50 IU AVP, 30, 60, 90, 120 min postnebulization
[9] = nebulized AVP (25 and 50 IU pooled) vs placebo, within-subjects

cisternal CSF AVP levels following AVP nebulization relative to placebo, time course [2, 8] | aggressive responses to conspecific aggressive or affiliative overtures [4, 9] | plasma AVP levels following AVP nebulization relative to placebo, time course [6, 8] | Compound | core behavioral symptoms in people with ASD [1] | CSF AVP level effect, 50 IU vs 25 IU dose ([2]; nebulized AVP) | face recognition memory (ratio of looks to novel versus familiar faces) ([3]; nebulized AVP (25 and 50 IU pooled) vs placebo, within-subjects, N = 8, testing began 30 min after nebulization) | recognition memory findings, 25 IU vs 50 IU AVP dose ([3]; nebulized AVP, faces and objects, N = 8) | affiliative response rate to conspecific aggressive cues [4, 9] | affiliative responses to conspecific affiliative communication cues [4, 9] | affiliative response findings, 25 IU vs 50 IU AVP dose ([4]; nebulized AVP) | aggressive response findings, 25 IU vs 50 IU AVP dose ([4]; nebulized AVP) | social abilities in children with ASD [5] | plasma AVP level effect, 50 IU vs 25 IU dose ([6]; nebulized AVP) | object recognition memory (ratio of looks to novel versus familiar objects) [7]
– | – | – | oxytocin [OXT] | neither balovaptan [an AVPR1A antagonist ([49])], nor OXT ([50]), improve core behavioral symptoms | – | – | – | – | – | – | – | – | – | –
– | – | – | CN1Cc2cc(Cl)ccc2-n2c(nnc2[C@H]2CC[C@H](Oc3ccccn3)CC2)C1 [balovaptan] | neither balovaptan [an AVPR1A antagonist ([49])], nor OXT ([50]), improve core behavioral symptoms | – | – | – | – | – | – | – | – | – | –
progressive linear increase | did not increase | quadratic rise and fall | NC(=O)CC[C@@H]1NC(=O)[C@H](Cc2ccccc2)NC(=O)[C@H](Cc2ccc(O)cc2)NC(=O)[C@@H](N)CSSC[C@@H](C(=O)N2CCC[C@H]2C(=O)N[C@@H](CCCN=C(N)N)C(=O)NCC(N)=O)NC(=O)[C@H](CC(N)=O)NC1=O [AVP, [ARG8]-vasopressin] | – | consistently stronger in the 50 IU AVP dose compared to the 25 IU AVP dose | rescued | did not differ between the 25 and 50 IU AVP doses | no treatment-related difference | reciprocated affiliative communication cues with species-typical affiliative responses | did not differ between the 25 and 50 IU AVP doses | did not differ between the 25 and 50 IU AVP doses | improves empathic accuracy, facial emotion recognition, and social abilities | consistently stronger in the 50 IU AVP dose compared to the 25 IU dose | did not differ between treatment conditions
